Test results: ChEMBL document CHEMBL3407388, “Synthesis, anticancer activity and molecular docking studies on a series of heterocyclic trans-cyanocombretastatin analogues as antitubulin agents” (2015)

How the values were obtained:
A549 = experiment: Cytotoxicity against human A549 cells assessed as growth inhibition after 48 hrs by SRB assay; format: functional; conditions: A549, 48 h
Procedure, shortened: (§1)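 NCI 60-cell panel; compounds passing a single-dose screen (10−5 M, 48 h) were tested at five 10-fold dilutions (10−4 to 10−8 M) with 48 h drug exposure. GI50 is the molar concentration giving 50% reduction in net cell growth relative to cell numbers on day 0.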

[1] = Cytotoxicity against human UO31 cells assessed as growth inhibition after 48 hrs by SRB assay; format: functional; conditions: UO-31, 48 h
NCI-H322M = experiment: Cytotoxicity against human NCI-H322M cells assessed as growth inhibition after 48 hrs by SRB assay; format: functional; procedure, shortened: as §1
SK-MEL-2 = experiment: Cytotoxicity against human SK-MEL-2 cells assessed as growth inhibition after 48 hrs by SRB assay; format: functional; conditions: SK-MEL-2, 48 h; procedure, shortened: as §1
CCRF-CEM = experiment: Cytotoxicity against human CCRF-CEM cells assessed as growth inhibition after 48 hrs by SRB assay; format: functional; procedure, shortened: as §1
MDA-MB-468 = experiment: Cytotoxicity against human MDA-MB-468 cells assessed as growth inhibition after 48 hrs by SRB assay; format: functional; conditions: MDA-MB-468, 48 h; procedure, shortened: as §1
T47D = experiment: Cytotoxicity against human T47D cells assessed as growth inhibition after 48 hrs by SRB assay; format: functional
SK-MEL-28 = experiment: Cytotoxicity against human SK-MEL-28 cells assessed as growth inhibition after 48 hrs by SRB assay; format: functional; conditions: SK-MEL-28, 48 h; procedure, shortened: as §1
[2] = Cytotoxicity against human OVCAR5 cells assessed as growth inhibition after 48 hrs by SRB assay; format: functional; conditions: OVCAR-5, 48 h; procedure, shortened: as §1
HOP-62 = experiment: Cytotoxicity against human HOP62 cells assessed as growth inhibition after 48 hrs by SRB assay; format: functional; conditions: HOP-62, 48 h; procedure, shortened: as §1
HOP-92 = experiment: Cytotoxicity against human HOP92 cells assessed as growth inhibition after 48 hrs by SRB assay; format: functional; conditions: HOP-92, 48 h; procedure, shortened: as §1
ACHN = experiment: Cytotoxicity against human ACHN cells assessed as growth inhibition after 48 hrs by SRB assay; format: functional; procedure, shortened: as §1
Malme-3M = experiment: Cytotoxicity against human MALME-3M cells assessed as growth inhibition after 48 hrs by SRB assay; format: functional; procedure, shortened: as §1
NCI-H522 = experiment: Cytotoxicity against human NCI-H522 cells assessed as growth inhibition after 48 hrs by SRB assay; format: functional; conditions: NCI-H522, 48 h; procedure, shortened: as §1
MV4-11 = experiment: Anti-leukemic activity against human MV4-11 cells assessed as cell dead after 24 to 48 hrs by annexin V-FITC/7-AAD staining-based flow cytometric analysis; format: functional; conditions: read-out: LD50 (the source's name)
Procedure, shortened: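 MV4-11 cells grown in IMDM with 10% FBS, penicillin and streptomycin, seeded at 5 × 10^5/ml and treated. At 24 and 48 h they were stained with annexin V-FITC plus 1 μg/ml 7-AAD. Percent dead cells (annexin V+) was read by flow cytometry and expressed relative to the DMSO vehicle control.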

SR = experiment: Cytotoxicity against human SR cells assessed as growth inhibition after 48 hrs by SRB assay; format: functional
[3] = Cytotoxicity against human UACC257 cells assessed as growth inhibition after 48 hrs by SRB assay; format: functional; conditions: UACC-257, 48 h
[4] = Cytotoxicity against human EKVX cells assessed as growth inhibition after 48 hrs by SRB assay; format: functional; procedure, shortened: as §1
Tubulin (Homo sapiens) = Tubulin (Homo sapiens) (UniProt P68371+Q9H4B7+P0DPH7+P68366+Q13509+Q71U36+P04350+Q3ZCM7+P07437+P68363+Q9BQE3+Q6PEY2+Q13885+Q9BVA1+Q9BUF5); experiment: Inhibition of tubulin polymerization in human MV4-11 cells at 50 nM after 2 hrs by immunoblot analysis relative to control; format: cell-based
Procedure, shortened: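 MV4-11 AML cells were exposed for 2 h to 25, 50 or 100 nM compound. Free tubulin (supernatant) and polymerized tubulin (pellet) were separated and detected by anti-tubulin immunoblot.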

Structure (SMILES) | GI50 (A549) | GI50 [1] | GI50 (NCI-H322M) | GI50 (SK-MEL-2) | GI50 (CCRF-CEM) | GI50 (MDA-MB-468) | GI50 (T47D) | GI50 (SK-MEL-28) | GI50 [2] | GI50 (HOP-62) | GI50 (HOP-92) | GI50 (ACHN) | GI50 (Malme-3M) | GI50 (NCI-H522) | CC50 (MV4-11) | GI50 (SR) | GI50 [3] | GI50 [4] | inhibition (Tubulin (Homo sapiens))
COc1cc(/C(C#N)=C/c2coc3ccccc23)cc(OC)c1OC | 665 nM | 2890 nM | 19100 nM | 304 nM | 1410 nM | 237 nM | 811 nM | 1610 nM | 3330 nM | 6980 nM | 3020 nM | 1940 nM | 0.868 µM | 261 nM | 4530 nM | 681 nM | – | – | –
COc1cc(OC)cc(/C(C#N)=C/c2nc3ccccc3s2)c1 | – | 679 nM | > 10000 nM | 958 nM | – | 2040 nM | 1180 nM | 1980 nM | 4850 nM | 3350 nM | 534 nM | 518 nM | 0.699 µM | – | 4340 nM | 402 nM | – | – | –
COc1ccc(/C(C#N)=C/c2cc3ccccc3o2)cc1OC | 520 nM | 3790 nM | 6180 nM | 487 nM | 777 nM | 421 nM | 996 nM | 3510 nM | 5230 nM | 2290 nM | 1130 nM | 12400 nM | 0.629 µM | 438 nM | > 20000 nM | 470 nM | 18 µM | – | –
COc1cc(/C(C#N)=C/c2cc3ccccc3[nH]2)cc(OC)c1OC | < 10 nM | < 10 nM | – | < 10 nM | 17 nM | 22 nM | 2500 nM | – | 80 nM | < 10 nM | < 10 nM | < 10 nM | 8.28 µM | < 10 nM | 44 nM | < 10 nM | 1.06 µM | 1160 nM | > 50%
COc1cc(/C(C#N)=C/c2cc3ccccc3n2Cc2ccc(C#N)cc2)cc(OC)c1OC | 76 nM | 201 nM | 465 nM | 528 nM | 136 nM | 41 nM | 95200 nM | 161 nM | 259 nM | 92 nM | 77 nM | 79 nM | – | 33 nM | 369 nM | – | 0.062 µM | – | –
COc1cc(OC)cc(/C(C#N)=C/c2c[nH]c3ccccc23)c1 | 61 nM | 663 nM | – | 51 nM | 42 nM | 51 nM | – | 81 nM | 197 nM | 273 nM | 68 nM | – | – | 27 nM | 375 nM | 33 nM | – | 478 nM | –
COc1ccc(/C(C#N)=C/c2c[nH]c3ccccc23)cc1OC | 5160 nM | 14300 nM | 24300 nM | 4700 nM | 2740 nM | – | 6830 nM | 6250 nM | > 100000 nM | 8690 nM | 5260 nM | 23700 nM | 9.91 µM | 3050 nM | > 20000 nM | 1450 nM | 11.9 µM | 18500 nM | –
COc1cc(/C(C#N)=C/c2c[nH]c3ccccc23)cc(OC)c1OC | 78 nM | 1410 nM | – | – | 58 nM | 41 nM | 58 nM | 90 nM | 10600 nM | 82 nM | 1010 nM | 1760 nM | 12.5 µM | 37 nM | 565 nM | 22 nM | 11.3 µM | 596 nM | –
COc1ccc(/C(C#N)=C/c2cc3ccccc3[nH]2)cc1OC | 114 nM | 71 nM | 735 nM | 312 nM | 62 nM | 350 nM | 573 nM | 1940 nM | 471 nM | – | 58 nM | 82 nM | – | 49 nM | – | 42 nM | 27 µM | 307 nM | –
COc1cc(/C(C#N)=C/c2nc3ccccc3s2)cc(OC)c1OC | 379 nM | 83 nM | 2290 nM | 287 nM | 55 nM | 84 nM | – | 1810 nM | 347 nM | 1930 nM | – | 89 nM | 0.515 µM | 22 nM | 233 nM | 107 nM | > 100 µM | – | –
COc1cc(/C(C#N)=C/c2cc3ccccc3o2)cc(OC)c1OC | < 10 nM | 2290 nM | < 10 nM | < 10 nM | 24 nM | 22 nM | 4340 nM | < 10 nM | 42 nM | < 10 nM | < 10 nM | 217 nM | 59.9 µM | < 10 nM | 47 nM | < 10 nM | 63.2 µM | 59 nM | > 50%
COc1ccc2[nH]cc(/C=C(\C#N)c3cc(OC)c(OC)c(OC)c3)c2c1 | 86 nM | 1260 nM | 44 nM | – | 64 nM | 35 nM | 65 nM | 92 nM | 516 nM | 133 nM | 83 nM | 1660 nM | 5.85 µM | 86 nM | 467 nM | 27 nM | 10.7 µM | 485 nM | –
